{
  "source": "ChEMBL document CHEMBL1125679",
  "about": "“Novel caffeic acid derivatives: extremely potent inhibitors of 12-lipoxygenase” (J Med Chem, 1991)",
  "key": {"[1]": {"target": "T1, Polyunsaturated fatty acid lipoxygenase ALOX15B (Rattus norvegicus, UniProt Q8K4F2)", "T1 sequence (Q8K4F2 whole entry)": "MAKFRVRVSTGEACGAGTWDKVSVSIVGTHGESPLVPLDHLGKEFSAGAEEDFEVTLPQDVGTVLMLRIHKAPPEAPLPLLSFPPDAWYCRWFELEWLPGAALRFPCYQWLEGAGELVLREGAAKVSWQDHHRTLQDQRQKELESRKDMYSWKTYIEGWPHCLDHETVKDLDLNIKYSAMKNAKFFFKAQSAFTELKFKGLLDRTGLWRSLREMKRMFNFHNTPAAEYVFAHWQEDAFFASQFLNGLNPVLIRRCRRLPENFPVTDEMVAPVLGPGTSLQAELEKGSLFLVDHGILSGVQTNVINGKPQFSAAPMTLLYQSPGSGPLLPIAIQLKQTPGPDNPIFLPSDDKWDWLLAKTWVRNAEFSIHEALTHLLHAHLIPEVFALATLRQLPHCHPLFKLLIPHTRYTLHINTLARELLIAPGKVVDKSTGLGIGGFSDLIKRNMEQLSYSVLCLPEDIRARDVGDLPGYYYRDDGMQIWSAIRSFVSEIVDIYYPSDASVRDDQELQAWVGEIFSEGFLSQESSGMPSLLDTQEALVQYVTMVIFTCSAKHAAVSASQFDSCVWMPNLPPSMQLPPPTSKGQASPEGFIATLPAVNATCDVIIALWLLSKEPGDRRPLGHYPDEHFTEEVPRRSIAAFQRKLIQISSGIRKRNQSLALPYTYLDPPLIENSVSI", "experiment": "Inhibitory activity against 15-lipoxygenase in rat polymorphonuclear leukocytes", "format": "cell-based", "summary_of_the_method": "(§1)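 Heparinized rat blood; PMNLs isolated by Ficoll/Hypaque gradient and hypotonic hemolysis, washed thrice in Hanks' solution, resuspended at 2 × 10^7 cells/mL in 1/15 M phosphate buffer pH 8.2 (>94% neutrophils, <1% platelets). Cells sonicated at 4 °C, given 1 mM CaCl2, incubated with [14C]arachidonic acid (0.2 µCi) 20 min at 37 °C; stopped by HCl acidification to pH 3.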"}, "[2]": {"target": "12-lipoxygenase (Rattus norvegicus, UniProt F1LQ70)", "sequence (F1LQ70 whole entry, looked up)": "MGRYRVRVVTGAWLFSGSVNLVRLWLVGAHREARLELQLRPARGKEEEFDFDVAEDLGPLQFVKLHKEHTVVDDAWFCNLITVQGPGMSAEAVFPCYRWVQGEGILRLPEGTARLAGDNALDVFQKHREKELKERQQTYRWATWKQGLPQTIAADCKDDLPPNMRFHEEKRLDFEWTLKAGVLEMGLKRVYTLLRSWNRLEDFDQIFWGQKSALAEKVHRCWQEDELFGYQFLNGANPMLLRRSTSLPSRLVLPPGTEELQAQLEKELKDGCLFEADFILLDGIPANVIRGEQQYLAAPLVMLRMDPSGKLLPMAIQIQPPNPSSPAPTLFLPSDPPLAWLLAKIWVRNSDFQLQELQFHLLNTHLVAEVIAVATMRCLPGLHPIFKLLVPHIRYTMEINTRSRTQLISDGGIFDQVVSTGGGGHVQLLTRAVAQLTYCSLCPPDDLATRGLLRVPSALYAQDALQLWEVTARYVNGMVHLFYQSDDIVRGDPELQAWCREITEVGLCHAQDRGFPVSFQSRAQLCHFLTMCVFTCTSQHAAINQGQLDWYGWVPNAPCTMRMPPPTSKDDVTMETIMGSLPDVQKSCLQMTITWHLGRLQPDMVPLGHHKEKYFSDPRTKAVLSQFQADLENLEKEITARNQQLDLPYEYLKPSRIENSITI", "experiment": "Inhibitory activity against 12-lipoxygenase in rat platelet rich plasma", "format": "cell-free"}, "[3]": {"target": "T2, Polyunsaturated fatty acid 5-lipoxygenase (Rattus norvegicus, UniProt P12527)", "T2 sequence (P12527 whole entry)": "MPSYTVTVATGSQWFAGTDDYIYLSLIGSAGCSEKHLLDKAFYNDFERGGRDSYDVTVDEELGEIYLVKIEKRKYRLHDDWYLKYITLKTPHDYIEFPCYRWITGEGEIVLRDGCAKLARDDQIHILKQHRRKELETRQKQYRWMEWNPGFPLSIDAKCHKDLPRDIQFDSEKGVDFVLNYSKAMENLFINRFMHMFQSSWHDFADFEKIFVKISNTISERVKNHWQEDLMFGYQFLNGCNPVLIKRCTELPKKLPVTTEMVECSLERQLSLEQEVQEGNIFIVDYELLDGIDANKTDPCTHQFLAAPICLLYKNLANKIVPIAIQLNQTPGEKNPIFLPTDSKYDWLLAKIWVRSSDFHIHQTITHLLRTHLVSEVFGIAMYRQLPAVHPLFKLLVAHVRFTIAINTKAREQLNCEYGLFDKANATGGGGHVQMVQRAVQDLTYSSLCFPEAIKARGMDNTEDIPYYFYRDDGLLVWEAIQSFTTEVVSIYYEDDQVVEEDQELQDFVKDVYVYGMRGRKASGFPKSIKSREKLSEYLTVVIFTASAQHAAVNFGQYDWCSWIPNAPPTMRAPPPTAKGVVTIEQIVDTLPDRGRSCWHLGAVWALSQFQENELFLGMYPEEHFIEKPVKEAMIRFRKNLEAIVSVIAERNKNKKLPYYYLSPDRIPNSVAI", "experiment": "Inhibitory activity against 5-lipoxygenase in rat polymorphonuclear leukocytes", "format": "cell-based", "summary_of_the_method": "as §1"}},
  "data": [
    {"compound": "N#C/C(=C\\c1ccc(O)c(O)c1)C(=O)OCCCc1ccccc1", "values": [
      {"measurement": "IC50", "setting": "[1]", "result": 1400, "unit": "nM"},
      {"measurement": "IC50", "setting": "[2]", "result": 53, "unit": "nM"},
      {"measurement": "IC50", "setting": "[3]", "result": 160, "unit": "nM"}
    ]},
    {"compound": "N#C/C(=C\\c1ccc(O)c(O)c1)C(=O)OCCCCCCCCn1ccnc1", "values": [
      {"measurement": "IC50", "setting": "[1]", "result": "> 10000", "unit": "nM"},
      {"measurement": "IC50", "setting": "[2]", "result": 180, "unit": "nM"},
      {"measurement": "IC50", "setting": "[3]", "result": "> 10000", "unit": "nM"}
    ]},
    {"compound": "N#C/C(=C\\c1ccc(O)c(O)c1)C(=O)OCCCc1cccnc1", "values": [
      {"measurement": "IC50", "setting": "[1]", "result": 3930, "unit": "nM"},
      {"measurement": "IC50", "setting": "[2]", "result": 470, "unit": "nM"},
      {"measurement": "IC50", "setting": "[3]", "result": "> 10000", "unit": "nM"}
    ]},
    {"compound": "N#C/C(=C\\c1ccc(O)c(O)c1)C(=O)OCCc1cccs1", "values": [
      {"measurement": "IC50", "setting": "[1]", "result": 500, "unit": "nM"},
      {"measurement": "IC50", "setting": "[2]", "result": 13, "unit": "nM"},
      {"measurement": "IC50", "setting": "[3]", "result": 90, "unit": "nM"}
    ]},
    {"compound": "N#C/C(=C\\c1ccc(O)c(O)c1)C(=O)OC/C=C/c1ccccc1", "values": [
      {"measurement": "IC50", "setting": "[1]", "result": 3330, "unit": "nM"},
      {"measurement": "IC50", "setting": "[2]", "result": 63, "unit": "nM"},
      {"measurement": "IC50", "setting": "[3]", "result": 1890, "unit": "nM"}
    ]},
    {"compound": "N#C/C(=C\\c1ccc(O)c(O)c1)C(=O)OCCc1ccccc1", "values": [
      {"measurement": "IC50", "setting": "[1]", "result": 430, "unit": "nM"},
      {"measurement": "IC50", "setting": "[2]", "result": 51, "unit": "nM"},
      {"measurement": "IC50", "setting": "[3]", "result": 160, "unit": "nM"}
    ]},
    {"compound": "COc1ccccc1CCOC(=O)/C(C#N)=C/c1ccc(O)c(O)c1", "values": [
      {"measurement": "IC50", "setting": "[1]", "result": 1620, "unit": "nM"},
      {"measurement": "IC50", "setting": "[2]", "result": 64, "unit": "nM"},
      {"measurement": "IC50", "setting": "[3]", "result": 140, "unit": "nM"}
    ]},
    {"compound": "CCOC(=O)/C(C#N)=C/c1ccc(O)c(O)c1", "values": [
      {"measurement": "IC50", "setting": "[1]", "result": 330, "unit": "nM"},
      {"measurement": "IC50", "setting": "[2]", "result": 33, "unit": "nM"},
      {"measurement": "IC50", "setting": "[3]", "result": "> 10000", "unit": "nM"}
    ]},
    {"compound": "N#C/C(=C\\c1ccc(O)c(O)c1)C(=O)OCCCCc1ccccc1", "values": [
      {"measurement": "IC50", "setting": "[1]", "result": 3590, "unit": "nM"},
      {"measurement": "IC50", "setting": "[2]", "result": 470, "unit": "nM"},
      {"measurement": "IC50", "setting": "[3]", "result": 220, "unit": "nM"}
    ]},
    {"compound": "O=c1cc(-c2ccccc2)oc2cc(O)c(O)c(O)c12", "note": "[BAICALEIN]", "values": [
      {"measurement": "IC50", "setting": "[1]", "result": 260, "unit": "nM"},
      {"measurement": "IC50", "setting": "[2]", "result": 15, "unit": "nM"}
    ]}
  ]
}
